Laboratory results reported in ChEMBL document CHEMBL3425429.
Active and inactive are the calls of the source. No cut-off for these calls is given here.

Key:
[1] = molecular target: Dual specificity mitogen-activated protein kinase kinase 1 (Homo sapiens, UniProt Q02750); assay: Inhibition of human MEK1
Method in brief: (§1)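 Recombinant human protein kinases screened through the Eurofins KinaseProfiler service. IC50 values are means of two independent experiments.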

[2] = molecular target: Serine/threonine-protein kinase pim-1 (Homo sapiens, UniProt P11309); assay: Inhibition of human Pim1; method in brief: as §1
Chain of Serine/threonine-protein kinase pim-1 (P11309 whole entry): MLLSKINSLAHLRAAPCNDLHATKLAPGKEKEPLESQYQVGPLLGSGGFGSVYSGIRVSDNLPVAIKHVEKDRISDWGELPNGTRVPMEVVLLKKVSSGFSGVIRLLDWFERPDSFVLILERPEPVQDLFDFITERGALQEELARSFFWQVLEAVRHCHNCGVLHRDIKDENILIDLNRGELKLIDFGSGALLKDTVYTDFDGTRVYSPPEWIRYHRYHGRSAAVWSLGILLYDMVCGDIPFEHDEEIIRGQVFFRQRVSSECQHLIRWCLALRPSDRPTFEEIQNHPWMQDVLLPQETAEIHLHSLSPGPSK

MCF7 = assay: Cytotoxicity against human MCF7 cells assessed as cell viability after 72 hrs by MTT assay; format: functional, cell-based; conditions: MCF7, 72 h
MDA-MB-231 [3] = assay: Induction of apoptosis in human MDA-MB-231 cells assessed as late apoptotic cells at 0.03 uM after 24 hrs by annexin V-FITC/propidium iodide staining-based flow cytometric analysis (reference value: 2.67%); format: functional
MDA-MB-231 [4] = assay: Induction of apoptosis in human MDA-MB-231 cells assessed as viable cells at 0.3 uM after 24 hrs by annexin V-FITC/propidium iodide staining-based flow cytometric analysis (reference value: 95.5%); format: functional; conditions: MDA-MB-231, 24 h, read-out: Activity
[5] = molecular target: Protein kinase C alpha type (Homo sapiens, UniProt P17252); assay: Inhibition of human PKCalpha; method in brief: as §1
MDA-MB-231 [6] = assay: Antitumor activity against human MDA-MB-231 cells xenografted in SCID mouse assessed as tumor growth inhibition at 7.5 to 15 mg/kg/day, po qd administered for 18 days measured every 3 days during compound dosing; format: functional, organism-based
Method in brief: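 SCID mice (5–6 weeks) were injected subcutaneously with 100 μL of exponential-phase MDA-MB-231 cells (5 × 10^7 per mL). They were randomized at 150–200 mm3 tumor volume (6 per group) and dosed orally once daily for 18 days in sterile water with 25% PEG400 plus 5% DMSO, with a vehicle group. Tumor volume (ab2/2) was measured every 3 days.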

[7] = molecular target: Serine/threonine-protein kinase PAK 1 (Homo sapiens, UniProt Q13153); assay: Inhibition of human PAK1; method in brief: as §1
Chain of Serine/threonine-protein kinase PAK 1 (Q13153 whole entry): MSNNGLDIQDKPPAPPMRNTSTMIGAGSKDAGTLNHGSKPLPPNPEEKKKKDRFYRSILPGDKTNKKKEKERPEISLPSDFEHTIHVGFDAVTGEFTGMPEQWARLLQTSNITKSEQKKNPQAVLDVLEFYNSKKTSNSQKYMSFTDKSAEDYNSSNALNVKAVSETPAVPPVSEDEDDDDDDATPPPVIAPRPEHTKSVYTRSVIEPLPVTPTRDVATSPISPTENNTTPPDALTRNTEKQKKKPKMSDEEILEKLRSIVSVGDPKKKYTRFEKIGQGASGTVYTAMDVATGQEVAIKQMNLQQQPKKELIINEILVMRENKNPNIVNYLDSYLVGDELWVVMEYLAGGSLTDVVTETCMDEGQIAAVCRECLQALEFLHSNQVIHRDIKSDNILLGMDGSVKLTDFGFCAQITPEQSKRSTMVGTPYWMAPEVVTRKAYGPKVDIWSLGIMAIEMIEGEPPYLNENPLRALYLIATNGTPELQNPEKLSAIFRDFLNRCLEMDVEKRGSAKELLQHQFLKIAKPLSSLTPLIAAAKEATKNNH

MDA-MB-231 [8] = assay: Induction of apoptosis in human MDA-MB-231 cells assessed as late apoptotic cells at 0.03 uM after 48 hrs by annexin V-FITC/propidium iodide staining-based flow cytometric analysis (reference value: 4.25%); format: functional
[9] = molecular target: Cyclin-dependent kinase 2 (Homo sapiens, UniProt P24941); assay: Inhibition of human CDK2; method in brief: as §1
MDA-MB-231 [10] = assay: Antiinvasive activity against human MDA-MB-231 cells at 0.1 uM after 24 hrs by transwell assay; format: functional, cell-based
MDA-MB-231 [11] = assay: Induction of apoptosis in human MDA-MB-231 cells assessed as viable cells at 0.1 uM after 24 hrs by annexin V-FITC/propidium iodide staining-based flow cytometric analysis (reference value: 95.5%); format: functional; conditions: MDA-MB-231, 24 h, read-out: Activity
[12] = molecular target: Serine/threonine-protein kinase Chk1 (Homo sapiens, UniProt O14757); assay: Inhibition of human CHK1; method in brief: as §1
Chain of Serine/threonine-protein kinase Chk1 (O14757 whole entry): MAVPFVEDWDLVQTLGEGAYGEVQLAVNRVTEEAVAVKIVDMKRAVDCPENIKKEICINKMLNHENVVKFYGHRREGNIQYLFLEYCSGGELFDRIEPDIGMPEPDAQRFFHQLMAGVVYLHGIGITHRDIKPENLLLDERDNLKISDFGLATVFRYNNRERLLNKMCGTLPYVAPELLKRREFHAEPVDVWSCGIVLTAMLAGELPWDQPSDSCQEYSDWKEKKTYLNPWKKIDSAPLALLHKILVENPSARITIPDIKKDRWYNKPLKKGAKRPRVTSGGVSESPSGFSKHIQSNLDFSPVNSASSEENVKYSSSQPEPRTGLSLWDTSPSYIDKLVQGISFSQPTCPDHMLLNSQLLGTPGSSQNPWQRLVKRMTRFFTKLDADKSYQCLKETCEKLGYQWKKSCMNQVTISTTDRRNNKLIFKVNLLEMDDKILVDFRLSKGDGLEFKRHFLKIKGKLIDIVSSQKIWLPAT

[13] = molecular target: RAC-beta serine/threonine-protein kinase (Homo sapiens, UniProt P31751); assay: Inhibition of human PKBbeta; method in brief: as §1
Chain of RAC-beta serine/threonine-protein kinase (P31751 whole entry): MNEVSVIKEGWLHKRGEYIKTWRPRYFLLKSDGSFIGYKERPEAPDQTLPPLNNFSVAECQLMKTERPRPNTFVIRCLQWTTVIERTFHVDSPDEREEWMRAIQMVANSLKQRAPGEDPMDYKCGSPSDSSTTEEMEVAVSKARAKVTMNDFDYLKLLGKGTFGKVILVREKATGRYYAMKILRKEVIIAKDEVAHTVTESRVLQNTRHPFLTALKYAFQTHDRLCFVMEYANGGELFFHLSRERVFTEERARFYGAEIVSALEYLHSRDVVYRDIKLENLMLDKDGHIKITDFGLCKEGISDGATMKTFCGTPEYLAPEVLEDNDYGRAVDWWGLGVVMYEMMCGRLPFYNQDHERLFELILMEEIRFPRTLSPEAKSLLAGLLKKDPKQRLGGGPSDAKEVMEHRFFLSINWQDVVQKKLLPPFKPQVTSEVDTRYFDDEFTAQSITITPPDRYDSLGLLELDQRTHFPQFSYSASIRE

Focal adhesion kinase 1 = Focal adhesion kinase 1 (Homo sapiens, UniProt Q05397); assay: Inhibition of human FAK; method in brief: as §1
Chain of Focal adhesion kinase 1 (Q05397 whole entry): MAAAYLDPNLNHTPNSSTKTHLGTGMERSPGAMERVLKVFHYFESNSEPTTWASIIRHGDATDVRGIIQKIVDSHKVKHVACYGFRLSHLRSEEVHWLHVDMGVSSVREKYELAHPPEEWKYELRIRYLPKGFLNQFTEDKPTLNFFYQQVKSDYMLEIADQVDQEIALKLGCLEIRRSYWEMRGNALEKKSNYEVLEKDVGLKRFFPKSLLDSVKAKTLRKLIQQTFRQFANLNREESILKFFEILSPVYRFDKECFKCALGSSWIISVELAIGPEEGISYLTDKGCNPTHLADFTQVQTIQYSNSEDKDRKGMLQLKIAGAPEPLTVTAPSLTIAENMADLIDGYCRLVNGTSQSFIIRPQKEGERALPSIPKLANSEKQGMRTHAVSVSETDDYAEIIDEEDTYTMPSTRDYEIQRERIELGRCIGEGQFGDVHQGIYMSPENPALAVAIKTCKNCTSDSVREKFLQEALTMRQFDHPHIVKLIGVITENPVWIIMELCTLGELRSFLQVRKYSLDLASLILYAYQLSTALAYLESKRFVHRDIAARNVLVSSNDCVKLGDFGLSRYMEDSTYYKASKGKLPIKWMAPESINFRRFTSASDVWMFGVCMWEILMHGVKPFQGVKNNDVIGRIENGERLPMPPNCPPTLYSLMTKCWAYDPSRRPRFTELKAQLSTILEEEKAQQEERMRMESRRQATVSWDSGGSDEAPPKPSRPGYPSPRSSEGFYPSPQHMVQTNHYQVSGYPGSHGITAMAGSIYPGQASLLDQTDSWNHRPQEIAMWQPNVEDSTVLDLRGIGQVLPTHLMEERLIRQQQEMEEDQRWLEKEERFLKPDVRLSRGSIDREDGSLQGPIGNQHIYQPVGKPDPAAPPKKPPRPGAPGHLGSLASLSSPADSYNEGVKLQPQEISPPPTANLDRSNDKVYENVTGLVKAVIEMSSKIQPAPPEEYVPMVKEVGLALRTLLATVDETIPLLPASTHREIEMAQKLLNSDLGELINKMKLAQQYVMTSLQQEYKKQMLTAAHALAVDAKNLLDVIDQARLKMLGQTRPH

Aurora kinase A = Aurora kinase A (Homo sapiens, UniProt O14965); assay: Inhibition of human Aurora-A; method in brief: as §1
Rattus norvegicus = assay: Apparent volume of distribution at steady state in Sprague-Dawley rat at 10 mg/kg, po by LC/MS analysis; format: ADME, organism-based; set-up: dose 10 mg/kg, route oral; conditions: in vivo
Method in brief: (§2)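 Single oral gavage dose in male Sprague-Dawley rats fasted overnight; serial blood drawn via surgically placed jugular vein catheters at set times, plasma separated at once and measured by HPLC-MS/MS; noncompartmental parameters fitted; n=5.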

MDA-MB-231 [14] = assay: Cell cycle arrest in human MDA-MB-231 cells assessed as accumulation at G0/G1 phase at 0.1 to 0.3 uM after 24 to 48 hrs by flow cytometric analysis; format: functional, cell-based
MDA-MB-231 [15] = assay: Induction of apoptosis in human MDA-MB-231 cells assessed as early apoptotic cells at 0.03 uM after 24 hrs by annexin V-FITC/propidium iodide staining-based flow cytometric analysis (reference value: 1.58%); format: functional
Mus musculus = assay: Toxicity in SCID mouse xenografted with human MDA-MB-231 cells at 7.5 to 15 mg/kg/day, po qd administered for 18 days measured everyday during compound dosing; format: organism-based; set-up: route oral; conditions: in vivo, 432 h
Method in brief: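 SCID mice (5–6 weeks) implanted subcutaneously with 100 μL of MDA-MB-231 suspension at 5 ×10^7 per mL. At 150–200 mm3 tumours, mice were randomised (6 per group) and dosed orally once daily for 18 days in water with 25% PEG400 plus 5% DMSO. Side effects were monitored daily.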

[16] = molecular target: Phosphatidylinositol 4,5-bisphosphate 3-kinase catalytic subunit alpha isoform (Homo sapiens, UniProt P42336); assay: Inhibition of human PI3Kalpha; method in brief: as §1
Chain of Phosphatidylinositol 4,5-bisphosphate 3-kinase catalytic subunit alpha isoform (P42336 whole entry, canonical isoform): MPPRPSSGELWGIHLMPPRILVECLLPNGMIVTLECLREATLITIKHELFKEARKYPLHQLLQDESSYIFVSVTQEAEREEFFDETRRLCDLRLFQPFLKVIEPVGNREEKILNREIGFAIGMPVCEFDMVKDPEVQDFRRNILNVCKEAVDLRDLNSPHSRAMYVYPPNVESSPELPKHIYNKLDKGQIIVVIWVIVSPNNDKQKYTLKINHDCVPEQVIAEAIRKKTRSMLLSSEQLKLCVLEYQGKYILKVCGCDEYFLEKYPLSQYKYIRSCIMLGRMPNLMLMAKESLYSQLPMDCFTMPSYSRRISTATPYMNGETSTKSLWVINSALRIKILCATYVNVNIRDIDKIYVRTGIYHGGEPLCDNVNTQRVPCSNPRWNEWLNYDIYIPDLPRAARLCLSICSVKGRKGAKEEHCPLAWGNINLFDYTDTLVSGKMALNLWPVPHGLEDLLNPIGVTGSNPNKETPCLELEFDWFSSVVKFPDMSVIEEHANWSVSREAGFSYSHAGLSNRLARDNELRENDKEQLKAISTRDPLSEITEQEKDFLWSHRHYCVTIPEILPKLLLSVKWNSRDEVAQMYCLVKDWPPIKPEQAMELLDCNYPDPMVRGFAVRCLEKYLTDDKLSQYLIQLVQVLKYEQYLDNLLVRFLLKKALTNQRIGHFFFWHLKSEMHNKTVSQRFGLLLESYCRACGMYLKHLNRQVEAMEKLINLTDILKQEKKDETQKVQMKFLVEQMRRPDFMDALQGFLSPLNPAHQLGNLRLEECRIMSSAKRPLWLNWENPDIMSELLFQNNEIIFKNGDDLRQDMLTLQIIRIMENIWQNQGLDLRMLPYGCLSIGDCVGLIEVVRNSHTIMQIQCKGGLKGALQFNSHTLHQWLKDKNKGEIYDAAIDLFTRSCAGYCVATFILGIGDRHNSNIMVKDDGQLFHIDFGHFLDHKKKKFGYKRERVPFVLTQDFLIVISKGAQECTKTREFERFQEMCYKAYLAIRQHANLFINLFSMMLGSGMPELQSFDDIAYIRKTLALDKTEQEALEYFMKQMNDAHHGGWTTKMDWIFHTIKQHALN

Ramos = assay: Cytotoxicity against human Ramos cells assessed as cell viability after 72 hrs by MTT assay; format: functional, cell-based
MDA-MB-231 [17] = assay: Induction of apoptosis in human MDA-MB-231 cells assessed as early apoptotic cells at 0.1 uM after 48 hrs by annexin V-FITC/propidium iodide staining-based flow cytometric analysis (reference value: […]); format: functional
MDA-MB-231 [18] = assay: Inhibition of MEK phosphorylation in human MDA-MB-231 cells at 0.001 to 1 uM after 20 hrs by Western blot analysis; format: cell-based
Method in brief: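 MDA-MB-231 cells exposed to a concentration series for 20 h at 37 °C, then washed in ice-cold saline and lysed in RIPA buffer with protease cocktail. Lysates were cleared at 12 000 rpm for 10 min at 4 °C and protein measured by Bradford. Equal protein was run on SDS-PAGE, transferred to PVDF and immunoblotted for phospho-proteins.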

MDA-MB-231 [19] = assay: Induction of apoptosis in human MDA-MB-231 cells assessed as early apoptotic cells at 0.03 uM after 48 hrs by annexin V-FITC/propidium iodide staining-based flow cytometric analysis (reference value: […]); format: functional
MDA-MB-231 [20] = assay: Antimigratory activity against human MDA-MB-231 cells at >0.03 uM after 20 hrs by wound healing assay; format: functional, cell-based
Method in brief: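 MDA-MB-231 monolayers grown to confluence, scratched with a sterile pipet tip, rinsed with saline, then kept in DMEM containing vehicle or compound; wound images taken after 20 h and analysed.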

BT-474 = assay: Cytotoxicity against human BT474 cells assessed as cell viability after 72 hrs by MTT assay; format: functional, cell-based; conditions: BT-474, 72 h
[21] = Clearance in Sprague-Dawley rat at 10 mg/kg, po by LC/MS analysis; format: ADME, organism-based; set-up: dose 10 mg/kg, route oral; conditions: in vivo; method in brief: as §2
MDA-MB-231 [22] = assay: Induction of apoptosis in human MDA-MB-231 cells assessed as late apoptotic cells at 0.3 uM after 48 hrs by annexin V-FITC/propidium iodide staining-based flow cytometric analysis (reference value: 4.25%); format: functional
MDA-MB-231 [23] = assay: Induction of apoptosis in human MDA-MB-231 cells assessed as early apoptotic cells at 0.3 uM after 24 hrs by annexin V-FITC/propidium iodide staining-based flow cytometric analysis (reference value: 1.58%); format: functional
Bcr/Abl fusion protein = Bcr/Abl fusion protein (Homo sapiens, UniProt P00519); assay: Inhibition of human BCR/ABL; format: protein assay
Method in brief: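 Recombinant human BCR-ABL kinase, tested as part of a selected kinase panel through a commercial kinase-profiling service. IC50 is the mean of two independent experiments.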

MDA-MB-453 = assay: Cytotoxicity against human MDA-MB-453 cells assessed as cell viability after 72 hrs by MTT assay; format: functional, cell-based; conditions: MDA-MB-453, 72 h

Chain of Dual specificity mitogen-activated protein kinase kinase 1 (Q02750 whole entry): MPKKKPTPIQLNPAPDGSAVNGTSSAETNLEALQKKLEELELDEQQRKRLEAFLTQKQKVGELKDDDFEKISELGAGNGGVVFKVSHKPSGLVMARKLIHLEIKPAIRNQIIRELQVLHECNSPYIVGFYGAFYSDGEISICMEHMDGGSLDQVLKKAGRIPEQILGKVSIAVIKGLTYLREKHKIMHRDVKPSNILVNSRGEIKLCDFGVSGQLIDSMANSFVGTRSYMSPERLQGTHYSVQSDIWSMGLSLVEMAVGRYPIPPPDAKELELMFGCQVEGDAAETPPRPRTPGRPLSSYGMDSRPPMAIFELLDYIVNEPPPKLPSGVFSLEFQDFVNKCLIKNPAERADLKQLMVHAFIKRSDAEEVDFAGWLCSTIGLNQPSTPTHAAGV

CCn1nc(C#Cc2cc(C(=O)Nc3ccc(CN4CCN(C)CC4)c(C(F)(F)F)c3)ccc2C)c2c(N)ncnc21
IC50 [1]: > 10 µM
IC50 [2]: > 10 µM
IC50 (MCF7): 7.25 µM
Activity (MDA-MB-231 [3]): 3.92%
viability at 0.3 µM (MDA-MB-231 [4]): 76.7%
IC50 [5]: > 10 µM
TGI (MDA-MB-231 [6]): Active
IC50 [7]: > 10 µM
Activity (MDA-MB-231 [8]): 4.85%
IC50 [9]: > 10 µM
Activity (MDA-MB-231 [10]): Active
viability at 0.1 µM (MDA-MB-231 [11]): 79.1%
IC50 [12]: > 10 µM
IC50 [13]: > 10 µM
IC50 (Focal adhesion kinase 1): > 10 µM
IC50 (Aurora kinase A): > 10 µM
Vdss(app) (Rattus norvegicus): 38.57 L/kg
Activity (MDA-MB-231 [14]): Active
Activity (MDA-MB-231 [15]): 2.29%
Activity (Mus musculus): Non-toxic
IC50 [16]: > 10 µM
IC50 (Ramos): 10 µM
Activity (MDA-MB-231 [17]): 13.9%
inhibition (MDA-MB-231 [18]): Active
Activity (MDA-MB-231 [19]): 3.23%
Activity (MDA-MB-231 [20]): Active
IC50 (BT-474): > 10 µM
CL/F [21]: 35 mL/min/kg
Activity (MDA-MB-231 [22]): 10.3%
Activity (MDA-MB-231 [23]): 6.51%
IC50 (Bcr/Abl fusion protein): 0.001 µM
IC50 (MDA-MB-453): 0.325 µM
